# Laboratory results: publication PMC9472799 (Biomacromolecules, 2022)
# What was measured:
# Format in all cases: biochemical
# sickle hemoglobin (HbS) [1] = molecular target: T1, sickle hemoglobin (HbS) (Homo sapiens, UniProt P68871+P69905, P68871:E7V); assay: NMR binding
# In short: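 HbS labelled at cysteine thiols with rhodamine red (donor) or Cy5 (acceptor) after TCEP reduction; free dye dialysed away. Donor and acceptor HbS mixed 1:5 at 25 μM. Incubated 2 h at room temperature with test compound at seven concentrations (0.1–1000 μM) or DMSO. Vacuum argon degassed 10 min to deoxygenate. Donor fluorescence lifetime read; FRET efficiency E = 1 − τDA/τD.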
# sickle hemoglobin (HbS) [2] = molecular target: T1, sickle hemoglobin (HbS); assay: DLS oligomer size and FLT-FRET with purified deoxy-HbS
# sickle hemoglobin (HbS) [3] = molecular target: T1, sickle hemoglobin (HbS); assay: FLT-FRET dose response and DLS
smiles,measurement,setting,value
CN1C(=O)CCS(=O)(=O)C1c1ccc(Cl)cc1 (stereo not drawn) [chlormezanone],IC50,sickle hemoglobin (HbS) [1],> 100 µM
CC(C)n1nccc1-c1ncccc1COc1cccc(O)c1C=O [voxelotor],DLS oligomer size and FLT-FRET with purified deoxy-HbS,sickle hemoglobin (HbS) [2],"voxelotor (a compound that increases hemoglobin oxygen binding affinity), which dramatically reduced the mean oligomer size (Figure 1A)"
COc1ccc(-c2ccc(=N)n(CCCC(=O)O)n2)cc1 [gabazine],FLT-FRET dose response and DLS (100 μM) with purified deoxy-HbS,sickle hemoglobin (HbS) [3],all three compounds significantly decreased the oligomer size relative to control (and to the same extent as voxelotor)
